# Measured values from ChEMBL document CHEMBL1139476, “Radioiodinated flavones for in vivo imaging of beta-amyloid plaques in the brain” (J Med Chem, 2005).
# pKi: −log10 of the molar value.
# Columns and labels:
# Brain [1] = experiment: Biodistribution in ddY mouse brain at 2 uCi, iv after 30 mins; format: ADME, organism-based; details: in vivo, 0.5 h
# Summary of the method: (§1)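 Normal mice given the 125I-labelled flavone intravenously; killed at each time point postinjection, organs removed, weighed and counted in a γ counter. Radioactivity expressed as % injected dose per gram tissue; mean (SD) of three to five animals per interval.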
# Brain [2] = experiment: Biodistribution in ddY mouse brain at 2 uCi, iv after 60 mins; format: ADME, organism-based; details: in vivo, 1 h; summary of the method: as §1
# Heart [3] = experiment: Biodistribution in ddY mouse heart at 2 uCi, iv after 10 mins; format: ADME, organism-based; details: in vivo; summary of the method: as §1
# Stomach [4] = experiment: Biodistribution per organ in ddY mouse stomach at 2 uCi, iv after 30 mins; format: ADME, organism-based; details: in vivo, 0.5 h
# Summary of the method: (§2)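 Normal mice injected intravenously with the 125I-labelled flavone; killed at each time point, stomach removed and counted in a γ counter. Value given as % injected dose per whole organ; mean (SD) of three to five animals per interval.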
# Spleen [5] = experiment: Biodistribution in ddY mouse spleen at 2 uCi, iv after 10 mins; format: ADME, organism-based; details: in vivo; summary of the method: as §1
# Intestine [6] = experiment: Biodistribution in ddY mouse intestine at 2 uCi, iv after 30 mins; format: ADME, organism-based; details: in vivo, 0.5 h; summary of the method: as §1
# Stomach [7] = experiment: Biodistribution per organ in ddY mouse stomach at 2 uCi, iv after 60 mins; format: ADME, organism-based; details: in vivo, 1 h; summary of the method: as §2
# Liver [8] = experiment: Biodistribution in ddY mouse liver at 2 uCi, iv after 2 mins; format: ADME, organism-based; details: in vivo; summary of the method: as §1
# Heart [9] = experiment: Biodistribution in ddY mouse heart at 2 uCi, iv after 2 mins; format: ADME, organism-based; details: in vivo; summary of the method: as §1
# Brain [10] = experiment: Biodistribution in ddY mouse brain at 2 uCi, iv after 10 mins; format: ADME, organism-based; details: in vivo; summary of the method: as §1
# Spleen [11] = experiment: Biodistribution in ddY mouse spleen at 2 uCi, iv after 30 mins; format: ADME, organism-based; details: in vivo, 0.5 h; summary of the method: as §1
# Intestine [12] = experiment: Biodistribution in ddY mouse intestine at 2 uCi, iv after 2 mins; format: ADME, organism-based; details: in vivo; summary of the method: as §1
# Kidney [13] = experiment: Biodistribution in ddY mouse kidney at 2 uCi, iv after 60 mins; format: ADME, organism-based; details: in vivo, 1 h; summary of the method: as §1
# Heart [14] = experiment: Biodistribution in ddY mouse heart at 2 uCi, iv after 30 mins; format: ADME, organism-based; details: in vivo, 0.5 h; summary of the method: as §1
# Liver [15] = experiment: Biodistribution in ddY mouse liver at 2 uCi, iv after 30 mins; format: ADME, organism-based; details: in vivo, 0.5 h; summary of the method: as §1
# Kidney [16] = experiment: Biodistribution in ddY mouse kidney at 2 uCi, iv after 10 mins; format: ADME, organism-based; details: in vivo; summary of the method: as §1
# Intestine [17] = experiment: Biodistribution in ddY mouse intestine at 2 uCi, iv after 10 mins; format: ADME, organism-based; details: in vivo; summary of the method: as §1
# Intestine [18] = experiment: Biodistribution in ddY mouse intestine at 2 uCi, iv after 60 mins; format: ADME, organism-based; details: in vivo, 1 h; summary of the method: as §1
# Stomach [19] = experiment: Biodistribution per organ in ddY mouse stomach at 2 uCi, iv after 2 mins; format: ADME, organism-based; details: in vivo; summary of the method: as §2
# Stomach [20] = experiment: Biodistribution per organ in ddY mouse stomach at 2 uCi, iv after 10 mins; format: ADME, organism-based; details: in vivo; summary of the method: as §2
# Spleen [21] = experiment: Biodistribution in ddY mouse spleen at 2 uCi, iv after 2 mins; format: ADME, organism-based; details: in vivo; summary of the method: as §1
# Liver [22] = experiment: Biodistribution in ddY mouse liver at 2 uCi, iv after 10 mins; format: ADME, organism-based; details: in vivo; summary of the method: as §1
# Liver [23] = experiment: Biodistribution in ddY mouse liver at 2 uCi, iv after 60 mins; format: ADME, organism-based; details: in vivo, 1 h; summary of the method: as §1
# Blood [24] = experiment: Biodistribution in ddY mouse blood at 2 uCi, iv after 2 mins; format: ADME, organism-based; details: in vivo; summary of the method: as §1
# Heart [25] = experiment: Biodistribution in ddY mouse heart at 2 uCi, iv after 60 mins; format: ADME, organism-based; details: in vivo, 1 h; summary of the method: as §1
# Brain [26] = experiment: Biodistribution in ddY mouse brain at 2 uCi, iv after 2 mins; format: ADME, organism-based; details: in vivo; summary of the method: as §1
# Spleen [27] = experiment: Biodistribution in ddY mouse spleen at 2 uCi, iv after 60 mins; format: ADME, organism-based; details: in vivo, 1 h; summary of the method: as §1
# Kidney [28] = experiment: Biodistribution in ddY mouse kidney at 2 uCi, iv after 2 mins; format: ADME, organism-based; details: in vivo; summary of the method: as §1
# Blood [29] = experiment: Biodistribution in ddY mouse blood at 2 uCi, iv after 60 mins; format: ADME, organism-based; details: in vivo, 1 h; summary of the method: as §1
# Blood [30] = experiment: Biodistribution in ddY mouse blood at 2 uCi, iv after 10 mins; format: ADME, organism-based; details: in vivo; summary of the method: as §1
# Blood [31] = experiment: Biodistribution in ddY mouse blood at 2 uCi, iv after 30 mins; format: ADME, organism-based; details: in vivo, 0.5 h; summary of the method: as §1
# [32] = Partition coefficient, log P at pH 7.4; format: physicochemical; details: octanol/water
# Summary of the method: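 Radioiodinated tracer shaken 3 min at room temperature in 1-octanol and 0.1 M phosphate buffer pH 7.4, centrifuged 5 min. Equal aliquots of each layer counted; ratio of octanol to buffer counts, with octanol layer repartitioned until values were consistent. Triplicate, repeated three times; mean (SD) of three experiments.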
# Kidney [33] = experiment: Biodistribution in ddY mouse kidney at 2 uCi, iv after 30 mins; format: ADME, organism-based; details: in vivo, 0.5 h; summary of the method: as §1
# [34] = target: T1, Amyloid-beta precursor protein (Homo sapiens, UniProt P05067); experiment: Displacement of [125I]6-iodo-4'-dimethyaminofl avone from beta amyloid (1-42) protein aggregates
# [35] = target: T1, Amyloid-beta precursor protein; experiment: Displacement of [125I]6-iodo-4'-dimethyaminofl avone from beta amyloid (1-40) protein aggregates
# T1 sequence (P05067 whole entry): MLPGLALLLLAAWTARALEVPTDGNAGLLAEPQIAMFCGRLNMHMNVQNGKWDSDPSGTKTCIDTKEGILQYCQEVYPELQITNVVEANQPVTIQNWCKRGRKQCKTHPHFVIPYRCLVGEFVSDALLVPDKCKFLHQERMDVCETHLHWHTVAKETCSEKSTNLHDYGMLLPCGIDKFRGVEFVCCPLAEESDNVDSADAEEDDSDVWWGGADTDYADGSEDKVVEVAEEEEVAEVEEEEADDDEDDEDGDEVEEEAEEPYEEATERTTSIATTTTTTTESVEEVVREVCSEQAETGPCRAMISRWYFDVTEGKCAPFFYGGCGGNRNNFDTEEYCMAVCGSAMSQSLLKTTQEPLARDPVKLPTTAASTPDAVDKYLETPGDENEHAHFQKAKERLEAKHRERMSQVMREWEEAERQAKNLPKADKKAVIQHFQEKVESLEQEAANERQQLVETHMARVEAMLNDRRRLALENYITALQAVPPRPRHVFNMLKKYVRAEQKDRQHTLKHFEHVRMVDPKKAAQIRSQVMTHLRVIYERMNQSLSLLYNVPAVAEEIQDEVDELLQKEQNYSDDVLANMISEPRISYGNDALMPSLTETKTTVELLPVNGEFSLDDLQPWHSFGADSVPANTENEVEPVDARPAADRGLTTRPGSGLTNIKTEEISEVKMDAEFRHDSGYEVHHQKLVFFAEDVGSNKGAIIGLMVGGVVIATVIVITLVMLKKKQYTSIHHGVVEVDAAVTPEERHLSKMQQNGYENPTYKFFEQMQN
SMILES,Drug uptake (Brain [1]),Drug uptake (Brain [2]),Drug uptake (Heart [3]),Drug uptake (Stomach [4]),Drug uptake (Spleen [5]),Drug uptake (Intestine [6]),Drug uptake (Stomach [7]),Drug uptake (Liver [8]),Drug uptake (Heart [9]),Drug uptake (Brain [10]),Drug uptake (Spleen [11]),Drug uptake (Intestine [12]),Drug uptake (Kidney [13]),Drug uptake (Heart [14]),Drug uptake (Liver [15]),Drug uptake (Kidney [16]),Drug uptake (Intestine [17]),Drug uptake (Intestine [18]),Drug uptake (Stomach [19]),Drug uptake (Stomach [20]),further results
CNc1ccc(-c2cc(=O)c3cc([125I])ccc3o2)cc1,1.84 % ID/g,1.19 % ID/g,2.66 % ID/g,1.44 % ID/organ,2.31 % ID/g,12.84 % ID/g,1.8 % ID/organ,16.28 % ID/g,4.87 % ID/g,3.68 % ID/g,1.76 % ID/g,3.1 % ID/g,3.05 % ID/g,1.67 % ID/g,18.61 % ID/g,5.21 % ID/g,7.91 % ID/g,21.48 % ID/g,0.78 % ID/organ,0.87 % ID/organ,Drug uptake (Spleen [21]): 2.57 % ID/g; Drug uptake (Liver [22]): 25.28 % ID/g; Drug uptake (Liver [23]): 15.14 % ID/g; Drug uptake (Blood [24]): 1.89 % ID/g; Drug uptake (Heart [25]): 1.28 % ID/g; Drug uptake (Brain [26]): 4.12 % ID/g; Drug uptake (Spleen [27]): 1.52 % ID/g; Drug uptake (Kidney [28]): 8.13 % ID/g; Drug uptake (Blood [29]): 1.5 % ID/g; Drug uptake (Blood [30]): 1.39 % ID/g; Drug uptake (Blood [31]): 1.34 % ID/g; logD [32]: 2.15; Drug uptake (Kidney [33]): 3.85 % ID/g
O=c1cc(-c2ccc(O)cc2)oc2ccc([125I])cc12,0.52 % ID/g,0.08 % ID/g,1.6 % ID/g,1.56 % ID/organ,1.55 % ID/g,22.01 % ID/g,0.81 % ID/organ,9.77 % ID/g,5.51 % ID/g,1.9 % ID/g,0.56 % ID/g,3.12 % ID/g,1.66 % ID/g,0.53 % ID/g,6.8 % ID/g,15.11 % ID/g,11.26 % ID/g,27.28 % ID/g,0.89 % ID/organ,0.59 % ID/organ,Drug uptake (Spleen [21]): 3.92 % ID/g; Drug uptake (Liver [22]): 8.24 % ID/g; Drug uptake (Liver [23]): 4.78 % ID/g; Drug uptake (Blood [24]): 2.77 % ID/g; Drug uptake (Heart [25]): 0.12 % ID/g; Drug uptake (Brain [26]): 3.31 % ID/g; Drug uptake (Spleen [27]): 0.17 % ID/g; Drug uptake (Kidney [28]): 14.79 % ID/g; Drug uptake (Blood [29]): 0.2 % ID/g; Drug uptake (Blood [30]): 1.58 % ID/g; Drug uptake (Blood [31]): 0.66 % ID/g; logD [32]: 1.92; Drug uptake (Kidney [33]): 6.45 % ID/g
Nc1c(/N=N/c2ccc(-c3ccc(/N=N/c4cc(S(=O)(=O)O)c5ccccc5c4N)cc3)cc2)cc(S(=O)(=O)O)c2ccccc12 [CONGO RED],,,,,,,,,,,,,,,,,,,,,pKi [34]: < 6.00; pKi [35]: < 6.00

# More lines, main results first:
Drug uptake (Brain [1]),Drug uptake (Brain [2]),Drug uptake (Heart [3]),Drug uptake (Stomach [4]),Drug uptake (Spleen [5]),Drug uptake (Intestine [6]),Drug uptake (Stomach [7]),Drug uptake (Liver [8]),Drug uptake (Heart [9]),Drug uptake (Brain [10]),Drug uptake (Spleen [11]),Drug uptake (Intestine [12]),Drug uptake (Kidney [13]),Drug uptake (Heart [14]),Drug uptake (Liver [15]),Drug uptake (Kidney [16]),Drug uptake (Intestine [17]),Drug uptake (Intestine [18]),Drug uptake (Stomach [19]),Drug uptake (Stomach [20]),SMILES,further results
0.51 % ID/g,0.17 % ID/g,2.25 % ID/g,0.55 % ID/organ,1.38 % ID/g,22.51 % ID/g,0.31 % ID/organ,8.96 % ID/g,4.98 % ID/g,2.36 % ID/g,0.55 % ID/g,3.52 % ID/g,1.46 % ID/g,0.84 % ID/g,3.75 % ID/g,6.3 % ID/g,14.39 % ID/g,30.05 % ID/g,0.68 % ID/organ,0.45 % ID/organ,COc1ccc(-c2cc(=O)c3cc([125I])ccc3o2)cc1,Drug uptake (Spleen [21]): 2.7 % ID/g; Drug uptake (Liver [22]): 9.01 % ID/g; Drug uptake (Liver [23]): 1.88 % ID/g; Drug uptake (Blood [24]): 1.87 % ID/g; Drug uptake (Heart [25]): 0.47 % ID/g; Drug uptake (Brain [26]): 4 % ID/g; Drug uptake (Spleen [27]): 3.67 % ID/g; Drug uptake (Kidney [28]): 7.99 % ID/g; Drug uptake (Blood [29]): 0.23 % ID/g; Drug uptake (Blood [30]): 1.19 % ID/g; Drug uptake (Blood [31]): 0.4 % ID/g; logD [32]: 2.41; Drug uptake (Kidney [33]): 4.51 % ID/g
1.89 % ID/g,0.99 % ID/g,2.47 % ID/g,1.17 % ID/organ,1.92 % ID/g,12.97 % ID/g,1.06 % ID/organ,15.41 % ID/g,5.63 % ID/g,3.61 % ID/g,1.58 % ID/g,2.24 % ID/g,2.32 % ID/g,1.69 % ID/g,15.71 % ID/g,4.31 % ID/g,6.56 % ID/g,18.64 % ID/g,0.73 % ID/organ,0.63 % ID/organ,CN(C)c1ccc(-c2cc(=O)c3cc([125I])ccc3o2)cc1,Drug uptake (Spleen [21]): 2.72 % ID/g; Drug uptake (Liver [22]): 21.85 % ID/g; Drug uptake (Liver [23]): 12.4 % ID/g; Drug uptake (Blood [24]): 1.87 % ID/g; Drug uptake (Heart [25]): 1.07 % ID/g; Drug uptake (Brain [26]): 3.22 % ID/g; Drug uptake (Spleen [27]): 1.18 % ID/g; Drug uptake (Kidney [28]): 8.33 % ID/g; Drug uptake (Blood [29]): 1.15 % ID/g; Drug uptake (Blood [30]): 1.07 % ID/g; Drug uptake (Blood [31]): 1.2 % ID/g; logD [32]: 2.69; Drug uptake (Kidney [33]): 3.4 % ID/g
